From PubChem
CHRM5 PAM: positive allosteric modulators of human muscarinic M5 receptor. P08912. CHO-K1 hM5, Fluo-8 calcium, ACh EC20 PAM; 0% = ACh EC20, 100% = ACh EC100. activation, % at 3 µM. 360,000 tested, 0.3% active;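 active means activation above the run cutoff, the mean activation of all test compounds plus 3 SD, cut at about 18% in these data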
Target sequence (P08912 whole entry, looked up): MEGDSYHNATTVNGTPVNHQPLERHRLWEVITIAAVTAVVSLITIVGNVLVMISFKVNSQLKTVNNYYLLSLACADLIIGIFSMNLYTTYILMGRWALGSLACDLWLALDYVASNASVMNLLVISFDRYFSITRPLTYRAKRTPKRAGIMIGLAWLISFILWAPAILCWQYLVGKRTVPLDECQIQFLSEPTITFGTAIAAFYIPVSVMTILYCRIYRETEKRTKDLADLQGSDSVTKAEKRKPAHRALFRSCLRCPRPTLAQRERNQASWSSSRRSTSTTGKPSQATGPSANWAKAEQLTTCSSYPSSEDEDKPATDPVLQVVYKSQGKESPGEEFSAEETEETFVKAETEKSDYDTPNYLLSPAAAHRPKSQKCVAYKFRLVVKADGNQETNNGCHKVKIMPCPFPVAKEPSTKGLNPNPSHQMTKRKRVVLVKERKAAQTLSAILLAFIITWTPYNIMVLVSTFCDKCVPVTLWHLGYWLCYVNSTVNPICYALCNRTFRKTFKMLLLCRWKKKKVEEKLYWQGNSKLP
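Replicates: One well per compound, no replicates | System: Human M5 receptor in CHO-K1 cells | Benchmarks: Low control EC20 acetylcholine (0%), high control EC100 acetylcholine (100%) | Probe or stimulus: Acetylcholine, EC20 level | Times: Fluo-8 loading 80 min at 37 °C plus 30 min room temperature | Signal: Intracellular calcium via Fluo-8 fluorescence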
CHRM5 agonist: agonists of human muscarinic M5 receptor (CHRM5). AID 624037. activation, % at 3 µM. P08912. 360,000 tested, 0.19% active. CHO-K1 hM5 cells, Fluo-8 calcium fluorescence; 0% DMSO wells, 100% maximal acetylcholine response;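 active means activation above the run's mean over test compounds plus 3 SD, cut at about 23% in these data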;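 further: signal is peak over basal fluorescence ratio across the kinetic read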
M4 antag: CHRM4 antagonism in calcium assay. P08173. CHO-hM4 cells, ACh EC80, Fluo-8 calcium fluorescence. inhibition, % at 3 µM. 360,000 tested, 0.73% active. AID 624125;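 active means inhibition above its plate's cutoff, the mean inhibition of sample wells plus 3 SD, cut at about 27% in these data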;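 further: 0% = acetylcholine EC80 with DMSO and 100% = DMSO without agonist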
CHRM4 agonist: agonists of human muscarinic M4 receptor (CHRM4) | CHO-K1 hM4/Gqi5, Fluo-8 calcium fluorescence; vehicle 0%, full acetylcholine response 100% | activation, % at 3 µM | 360,000 tested, 0.14% active | AID 624127;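 active means activation above the run mean over all test wells plus 3 SD, cut at about 32% in these data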;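 further: peak over basal fluorescence ratio per well then scaled between controls; 0% = DMSO wells and 100% = acetylcholine at EC100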
M4 PAM: positive allosteric modulators of human muscarinic M4 receptor; P08173; CHO-K1 hM4/Gqi5, Fluo-8 calcium fluorescence, ACh EC20; 0% = ACh EC20, 100% = maximal ACh; activation, % at 3 µM; 360,000 tested, 0.4% active;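 active means activation above its plate's cutoff, the mean activation of sample wells plus 3 SD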
M5 antag: antagonists of human muscarinic M5 receptor (CHRM5). inhibition, % at 3 µM. CHO-hM5 cells, Fluo-8 calcium fluorescence, ACh EC80. AID 624040. 360,000 tested, 0.59% active. P08912;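 active means inhibition above a per-plate cutoff, the mean of that plate's test compounds plus 3 SD, cut at about 27% in these data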;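 further: 0% = acetylcholine EC80 with DMSO and 100% = DMSO without agonist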
* marks the source's active call; other numbers are inactive results. The list is not random: actives were taken first. Their share in the collection is about 1.9%.

SMILES	CHRM5 PAM	CHRM5 agonist	M4 antag	CHRM4 agonist	M4 PAM	M5 antag
CCN(Cc1ccncc1)C(=O)C(CO)c1ccccc1 (centres undefined)	-18.7	-1.2	88.5*	0.2	-16.2	87.5*
Cc1ccc(NC(=S)NC(NC(=O)c2ccccc2)C(Cl)(Cl)Cl)c(C)c1 (centres undefined)	-17.0	5.9	-24.3	7.6	12.1	12.6
C#CC[N+]1(CC#Cc2ccccc2)CCCC1	-13.5	-6.7	2.5	0.6	-5.4	0.2
COc1ccc2c(c1)OC[C@H]1[C@H]2N2C(=O)c3cc(Cl)ccc3NC(=O)[C@@]2(C)[C@H]1c1ccccc1	-8.7	-1.0	35.9*	2.1	-7.5	10.9
N#Cc1cccc(NC(=O)COc2ccc(-n3ccnc3)cc2)c1	-17.3	0.1	25.6	16.6	-13.9	40.2*
COc1ccc(/C=C(/C#N)C(=O)Nc2cc(C)ccc2C)cc1C(=O)O	1.2	2.2	3.6	1.0	29.0*	2.2
O=c1cc(-c2ccc(O)cc2)oc2ccc(O)cc12	0.9	-2.9	11.8	0.2	42.5*	11.7
O=C(Nc1ccc(F)cc1)Nc1ccccc1F	-10.4	0.3	-5.4	6.9	1.7	9.0
O=C(COc1ccc(C(F)(F)F)cc1[N+](=O)[O-])Nc1cccc(C(F)(F)F)c1	14.7	-3.5	13.6	2.2	29.5*	-9.2
O=C(NCc1ccco1)C(c1ccncc1)N(C(=O)Cn1nnc2ccccc21)c1ccccc1F (centres undefined)	-2.8	-1.9	-15.1	0.1	8.1	-0.8
Cc1cc2cc(CNC(=O)c3ccc(S(=O)(=O)N4CCCC4)cc3)ccc2n1C	-6.5	-0.7	35.0*	2.8	-15.1	7.9
O=C(CCS(=O)(=O)Cc1ccccc1)Nc1ncc([N+](=O)[O-])s1	-4.3	-1.5	0.5	2.6	6.2	7.9
COc1cccc(/C=C/C(=O)OCC(=O)c2c[nH]c3ccccc23)c1	-28.4	-1.9	-1.6	18.2	-3.8	9.2
CC1=C(C(=O)N(C)C)CC(CC(=O)NC2CCCC2)C(=O)N1Cc1ccc(F)cc1 (centres undefined)	3.5	-0.1	7.1	1.5	-2.3	-6.7
Cc1ccc(CNC(=O)CN(C)S(=O)(=O)c2ccc(F)cc2)cc1	19.5*	1.2	-22.4	1.7	-1.9	-22.2
COc1ccc(CCC(C)N2CCC(Oc3ccc(C(=O)N4CCCC4)cc3)CC2)cc1 (centres undefined)	-34.1	-4.5	42.0*	3.7	-14.9	1.5
O=C(N/N=C\c1c(O)ccc2ccccc12)c1ccc(Cn2cccn2)o1	-7.5	0.0	-11.7	6.1	-1.4	-1.5
CCN(CC(=O)Nc1cc(C)on1)CC(=O)Nc1ccccc1C(F)(F)F	8.1	4.3	0.0	1.9	8.5	-15.7
N#Cc1ccc2[nH]cc(C3c4cc(F)ccc4C=C(c4ccsc4)N3c3ccc(C#CCCO)cc3)c2c1 (centres undefined)	-9.1	-5.2	41.4*	2.5	-14.6	4.3
CC1(c2ccc([N+](=O)[O-])cc2)NC(=O)N(CC(=O)c2ccc3c(c2)OCO3)C1=O (centres undefined)	-15.3	36.2*	-7.4	33.5*	-6.3	6.3
c1ccc(Sc2ccccc2CN2CCCC2)cc1	-34.4	-20.1	39.0*	1.5	-15.4	74.1*
CCc1noc(N)c1C(=O)Nc1ccc(Cl)cc1	5.1	-2.8	4.9	0.4	4.9	-5.2
CCN(CC)S(=O)(=O)c1ccc(N2CCOCC2)c(NC(=O)C2=COCCO2)c1	-5.0	-3.2	7.1	1.1	5.7	11.1
CCC(C(=O)NCc1cccs1)n1nc(C)n2c(cc3occc32)c1=O (centres undefined)	26.1*	1.0	-4.9	0.8	12.7	-28.6
O=C(Nc1ccccc1Cl)N1CCCN(c2nc(-c3ccccc3)ns2)CC1	-28.5	1.8	-0.8	14.5	-38.2	15.7
SMILES	CHRM5 PAM	CHRM5 agonist	M4 antag	CHRM4 agonist	M4 PAM	M5 antag
Cc1ccc(C2CC(c3ccccc3)=NN2C(=S)Nc2ccccc2)o1 (centres undefined)	2.0	3.6	38.9*	7.4	-10.8	-2.1
O=C(c1ccc(Cl)cc1)N(Cc1ccccc1F)N1C(=O)CCCC1=O	0.2	-1.3	-0.8	1.9	1.2	12.3
CCn1c(=S)sc2c(=O)n(CC(=O)Nc3ccc(C(C)=O)cc3)c(C)nc21	1.9	-0.5	-13.5	1.6	9.8	1.1
O=C(O)C(Cc1c[nH]c2ccccc12)NS(=O)(=O)c1ccc2ccccc2c1 (centres undefined)	7.2	-1.9	-16.0	0.1	20.4*	-13.2
C[N+]1(C)CCC(=C2c3ccccc3CC(=O)c3sccc32)CC1	-17.4	-7.5	80.5*	0.3	-28.7	77.3*
COc1cc(/C=N/N2C(=O)C3C4c5ccccc5C(c5ccccc54)C3C2=O)ccc1O (centres undefined)	32.8*	2.4	-7.4	-0.7	17.1	19.2
Cc1ccccc1NC(=S)NC(NC(=O)c1ccccc1C)C(Cl)(Cl)Cl (centres undefined)	-6.7	3.8	-10.8	7.8	2.9	-2.2
O=C(OCc1ccccc1)N1CCC2CC1c1cc(-c3ccc4c(c3)OCO4)ccc12 (centres undefined)	3.1	2.4	-10.0	-0.7	3.0	-15.3
COc1cc2c(cc1NC(=O)C(c1ccccc1)c1ccccc1)CCCC2	-8.2	-2.3	12.6	-1.6	-1.3	5.2
O=C(NCc1ccco1)C1Cc2c(-c3cccc(F)c3)ccnc2O1 (centres undefined)	0.6	0.0	-6.2	1.2	1.2	8.6
O=C(Cn1c(=O)cnc2ccccc21)NCC(=O)Nc1ccc(F)c(F)c1	-2.0	-0.8	-25.6	1.9	8.7	-4.5
Cc1c(N=C/C=C/c2ccccc2)c(=O)n(-c2ccccc2)n1C	-23.3	-7.0	53.5*	0.3	-17.4	26.8
CN(CCc1ccccc1)C(=O)c1ccc(NC(=O)Cc2ccc(NC(=O)C3CCCN(C(=O)C4CCCC4)C3)cc2)cc1 (centres undefined)	-3.9	1.7	-1.2	0.8	-0.3	9.0
O=C(O)/C=C/C(=O)N1CCN(C(c2ccccc2)c2ccccc2)CC1	-33.0	-17.2	29.5*	0.7	-36.5	26.9*
CCOC(=O)N1CCN(CCC(=O)Nc2ccc(Br)c(C)c2)CC1	-5.7	2.0	1.0	7.9	-14.8	0.9
CCN(CC(=O)Nc1c(F)cccc1F)C(=O)CCN1C(=O)C2CC=CCC2C1=O (centres undefined)	3.4	2.0	-7.9	0.7	10.3	2.4
CC(C)OCCCNC(=S)N1CCC(C(=O)c2ccc(F)cc2)CC1	-4.5	2.6	-7.7	4.3	2.3	18.4
COc1ccccc1N1CCN(C(=O)c2oc3ccccc3c2C)CC1	-5.8	0.9	9.9	13.5	-10.1	4.6
CCCCCc1ccc(OCCCC[n+]2cccc(C)c2)c(CCCCC)c1	-19.1	-9.8	42.5*	0.9	-16.8	21.3
